The source made the active and inactive calls. The rule behind the calls is not given here.
Tests used:
[1] = tested on: SMMC-7721; experiment: Cell cycle arrest in human SMMC7721 cells assessed as delay in progression of S-phase to G2-phase at 1 to 10 nM pre-treated with aphidicolin for 16 hrs followed by compound addition measured after 24 hrs by propidium iodide staining-based flow cytometric method; format: functional
Summary of the method: (§1)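 Exponentially growing cells synchronized in early S phase with 0.2 μg/mL aphidicolin for 16 h. Cells released into fresh medium with or without compound for set times. Ethanol-fixed, stained with PI/RNase, and cell cycle distribution read by flow cytometry. Representative of three independent experiments.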

[2] = Selectivity ratio of IC50 for human MRC9 cells to IC50 for human A549 cells
Summary of the method: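 SRB assay: A549 (F-12, 10% FBS) and MRC-5/MRC-9 (EMEM, 10% FBS) treated in triplicate 72 h, fixed with ice-cold 10% TCA, stained with 0.4% SRB in 1% acetic acid, absorbance 540 nm; IC₅₀ by four-parameter logistic fit, mean of ≥3 independent experiments.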

[3] = Antiproliferative activity against human MRC9 cells assessed as reduction in viability after 72 hrs by SRB assay; format: cell-based; conditions: MRC9, 72 h
Summary of the method: (§2)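 Cells seeded and dosed in triplicate for 72 h. Suspension lines (HL-60, K-562, K562/ADR, HL-60/MX2) were read by MTT: 5 mg/mL MTT stock added, 4 h at 37 °C, formazan dissolved in 10% SDS/5% isobutanol/10 mM HCl, A570. Adherent lines were read by SRB: fixed with cold 10% TCA, stained with 0.4% SRB in 1% acetic acid, A540. IC50 from four-parameter logistic fit; mean of ≥3 independent experiments.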

[4] = tested on: Bel-7402; experiment: Induction of apoptosis in human Bel7402 cells assessed as necrotic cells at 10 nM after 72 hrs by Annexin V/propidium iodide staining based flow cytometric analysis (reference value: 0.38%); format: functional
[5] = tested on: KB; experiment: Cell cycle arrest in human KB cells assessed as delay in progression of S-phase to G2-phase at 10 nM pre-treated with aphidicolin for 16 hrs followed by compound addition measured up to 12 hrs by propidium iodide staining-based flow cytometric method; format: functional; summary of the method: as §1
[6] = tested on: Bel-7402; experiment: Cell cycle arrest in human Bel7402 cells assessed as accumulation in S-phase after 24 hrs by propidium iodide staining-based flow cytometry; format: functional
Summary of the method: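 BEL-7402 cells exposed for 24 h, then fixed in 70% ethanol at −20 °C for ≥1 h. Stained with 50 μg/mL propidium iodide plus 10 μg/mL RNase A for 30 min in the dark at room temperature. DNA content read by flow cytometry on ≥1.0 × 10⁴ cells per sample.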

[7] = tested on: Bel-7402; experiment: Induction of apoptosis in human Bel7402 cells assessed as late apoptotic cells at 1 nM after 72 hrs by Annexin V/propidium iodide staining based flow cytometric analysis (reference value: 3.6%); format: functional
Summary of the method: (§3)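 BEL-7402 cells (3 × 10⁵ per well, 6-well plates) exposed for 72 h. Harvested, PBS-washed, resuspended in cold binding buffer with annexin V–FITC and PI, and stained 15 min in the dark at room temperature. Early apoptotic, late apoptotic and necrotic fractions quantified by flow cytometry.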

[8] = tested on: Bel-7402; experiment: Induction of apoptosis in human Bel7402 cells assessed as viable cells at 1 nM after 72 hrs by Annexin V/propidium iodide staining based flow cytometric analysis (reference value: 92.4%); format: functional; conditions: Bel-7402, 72 h, read-out: Activity
[9] = tested on: L02; experiment: Antiproliferative activity against human LO2 cells assessed as reduction in viability after 72 hrs by SRB assay; format: cell-based; conditions: L02, 72 h; summary of the method: as §2
[10] = tested on: Bel-7402; experiment: Induction of apoptosis in human Bel7402 cells assessed as necrotic cells at 1 nM after 72 hrs by Annexin V/propidium iodide staining based flow cytometric analysis (reference value: 0.38%); format: functional
[11] = tested on: Bel-7402; experiment: Cell cycle arrest in human Bel7402 cells assessed as delay in progression of S-phase to G2-phase at 10 nM pre-treated with aphidicolin for 16 hrs followed by compound addition measured up to 24 hrs by propidium iodide staining-based flow cytometric method; format: functional; summary of the method: as §1
[12] = tested on: K562; experiment: Cell cycle arrest in human K562 cells assessed as delay in progression of S-phase to G2-phase at 1 to 10 nM pre-treated with aphidicolin for 16 hrs followed by compound addition measured up to 24 hrs by propidium iodide staining-based flow cytometric method; format: functional
[13] = tested on: Bel-7402; experiment: Induction of DNA damage in human Bel7402 cells assessed as increase in CHK1 phosphorylation at Ser345 residue at 1 to 100 nM after 1 hr by Western blot analysis; format: functional, cell-based
Summary of the method: (§4)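 BEL-7402 cells (1.5 × 10⁵ per well, 12-well plates) exposed to compounds for 1 h. Phospho-Chk1 Ser345, phospho-Chk2 Thr68 and γH2AX detected by Western blot. Camptothecin at 1 μM served as the DNA-damage reference.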

[14] = tested on: K562/Adr; experiment: Cell cycle arrest in human K562/ADR cells assessed as delay in progression of S-phase to G2-phase at 1 to 10 nM pre-treated with aphidicolin for 16 hrs followed by compound addition measured up to 24 hrs by propidium iodide staining-based flow cytometric method; format: functional
[15] = tested on: Bel-7402; experiment: Induction of apoptosis in human Bel7402 cells assessed as viable cells at 10 nM after 72 hrs by Annexin V/propidium iodide staining based flow cytometric analysis (reference value: 92.4%); format: functional; conditions: Bel-7402, 72 h, read-out: Activity
[16] = tested on: MRC5; experiment: Antiproliferative activity against human MRC5 cells assessed as reduction in viability after 72 hrs by SRB assay; format: cell-based; conditions: MRC5, 72 h; summary of the method: as §2
[17] = tested on: Bel-7402; experiment: Induction of apoptosis in human Bel7402 cells assessed as necrotic cells at 1 uM after 72 hrs by Annexin V/propidium iodide staining based flow cytometric analysis (reference value: 0.38%); format: functional
[18] = Growth inhibition of human KB-7d cells after 8 days by methylene blue-staining based spectrophotometry; format: functional; conditions: KB7D, 192 h
[19] = tested on: Bel-7402; experiment: Induction of DNA damage in human Bel7402 cells assessed as increase in CHK1 phosphorylation at Ser345 residue at 0.1 to 10 uM after 1 hr by Western blot analysis; format: functional, cell-based; summary of the method: as §4
[20] = tested on: Bel-7402; experiment: Induction of DNA damage in human Bel7402 cells assessed as increase in gamma-H2AX levels at 0.1 to 10 uM after 1 hr by Western blot analysis; format: functional, cell-based; summary of the method: as §4
[21] = tested on: Bel-7402; experiment: Induction of DNA damage in human Bel7402 cells assessed as increase in CHK2 phosphorylation at Thr68 residue at 0.1 to 10 uM after 1 hr by Western blot analysis; format: functional, cell-based; summary of the method: as §4
[22] = tested on: K562/Adr; experiment: Effect on P-gp expression in human K562/ADR cells up to 10 uM after 24 hrs by Western blot analysis; format: functional, cell-based
[23] = tested on: Bel-7402; experiment: Cell cycle arrest in human Bel7402 cells assessed as delay in progression of S-phase to G2-phase at 0.1 to 1 uM pre-treated with aphidicolin for 16 hrs followed by compound addition measured up to 24 hrs by propidium iodide staining-based flow cytometric method; format: functional; summary of the method: as §1
[24] = tested on: Bel-7402; experiment: Induction of apoptosis in human Bel7402 cells assessed as early apoptotic cells at 10 uM after 72 hrs by Annexin V/propidium iodide staining based flow cytometric analysis (reference value: 3.66%); format: functional; summary of the method: as §3
[25] = tested on: Bel-7402; experiment: Induction of apoptosis in human Bel7402 cells assessed as necrotic cells at 10 uM after 72 hrs by Annexin V/propidium iodide staining based flow cytometric analysis (reference value: 0.38%); format: functional

COc1cc2c3c(c4ccc(O)cc4c2cc1OC)CN1CCCC[C@@H]1C3
Activity [1]: Active
Ratio IC50 [2]: 3 - 4
IC50 [3]: 2.2 nM
Activity [4]: 0.94%
Activity [5]: Active
Activity [6]: Dose-dependent effect
Activity [7]: 2.11%
viability at 0.001 µM [8]: 94.4%
IC50 [9]: 2.7 nM
Activity [10]: 0.39%
Activity [11]: Active
Activity [12]: Active
Activity [13]: inactive
Activity [14]: Active
viability at 0.01 µM [15]: 81%
IC50 [16]: 2.6 nM

COc1cc2c3c(c4cc(OC)c(OC)cc4c2cc1OC)[C@H](O)[C@@H]1CCCN1C3
Activity [17]: 0.81%
GI50 [18]: 30 nM
Activity [19]: inactive
Activity [20]: inactive
Activity [21]: inactive
Activity [22]: inactive
Activity [23]: Active
Activity [24]: 2.06%
Activity [25]: 1.39%
